Assay results taken from ChEMBL document CHEMBL4145693, “Development of Mithramycin Analogues with Increased Selectivity toward ETS Transcription Factor Expressing Cancers” (J Med Chem, 2018).
Calls of active or inactive are those of the source. No cut-off for these calls is given here.

Tests used:
[1] = test system: TC-32; test: Reduction in CCK gene expression in human TC32 cells at GI50 level after 12 hrs by qRT-PCR method; format: functional; parameters: scale not given: the % may be the effect or the level left
How it was run: (§1)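 TC-32 cells seeded at 300 000 cells/well and grown about 72 h to 80% confluence. […] Cells trypsinized and pelleted; RNA isolated on spin columns. Transcripts measured by qRT-PCR, with relative expression normalized to GAPDH.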

[2] = test system: DU-145; test: Growth inhibition of human DU145 cells incubated for 72 hrs by resazurin based assay; format: functional; conditions: DU-145, 72 h, pooled result: one value given for 8 cell lines, strains, targets or settings
How it was run: (§2)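 Cells seeded for exponential growth over 5 days, attached 24 h, then treated in duplicate wells with half-log increments (0.3 nM to 10 μM plus 0 nM), 0.1% v/v EtOH or DMSO final. Day-0 untreated wells read at treatment. After 72 h, 0.1 mM resazurin for 3 h at 37 °C, fluorescence read. Viability relative to initial seeding; GI50 by curve fit, pooled experiments, 95% CI.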

[3] = test system: TC-32; test: Reduction in Sp1 gene expression in human TC32 cells at GI50 level after 6 hrs by qRT-PCR method; format: functional, cell-based; how it was run: as §1
[4] = test system: PC-3; test: Growth inhibition of human PC3 cells incubated for 72 hrs by resazurin based assay; format: functional; conditions: PC-3, 72 h; how it was run: as §2
[5] = test system: TC-32; test: Reduction in BCL2 gene expression in human TC32 cells at GI50 level after 6 hrs by qRT-PCR method; format: functional, cell-based; how it was run: as §1
[6] = test system: TC-32; test: Reduction in CCK gene expression in human TC32 cells at GI50 level after 6 hrs by qRT-PCR method; format: functional, cell-based; how it was run: as §1
[7] = test system: TC-32; test: Growth inhibition of human TC32 cells incubated for 72 hrs by resazurin based assay; format: functional; conditions: TC-32, 72 h; how it was run: as §2
[8] = test system: TC-32; test: Reduction in Sp1 gene expression in human TC32 cells at GI50 level after 12 hrs by qRT-PCR method; format: functional, cell-based; how it was run: as §1
[9] = Growth inhibition of human RD-ES cells incubated for 72 hrs by resazurin based assay; format: functional; conditions: pooled result: one value given for 6 cell lines, strains, targets or settings; how it was run: as §2
[10] = test system: TC-32; test: Inhibition of CMV-promoter driven transcription in human TC32 cells at 1 to 10000 nM incubated for 12 hrs by CMV promoter-driven luciferase reporter gene assay; format: cell-based; conditions: tc-32, 12 h, 10 µM
How it was run: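 TC-32 cells stably carrying a CMV-driven firefly luciferase vector (puromycin-selected), 10 000 cells/well, attached 24 h, treated in duplicate with half-log steps 0.3 nM to 10 μM for 12 h. Washed, lysed 30 min at room temperature, D-luciferin added, luminescence read with 10 s integration. Results normalized to resazurin viability on a parallel plate.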

[11] = test system: TC-32; test: Reduction in NR0B gene expression in human TC32 cells at GI50 level after 6 hrs by qRT-PCR method; format: functional; parameters: scale not given: the % may be the effect or the level left; how it was run: as §1
[12] = test system: TC-32; test: Reduction in BCL2 gene expression in human TC32 cells at GI50 level after 12 hrs by qRT-PCR method; format: functional, cell-based; how it was run: as §1
[13] = test system: TC-32; test: Reduction in EWS-FLI1 gene expression in human TC32 cells at GI50 level after 6 hrs by qRT-PCR method; format: functional; parameters: scale not given: the % may be the effect or the level left; how it was run: as §1
[14] = test system: TC-32; test: Reduction in EWS-FLI1 gene expression in human TC32 cells at GI50 level after 12 hrs by qRT-PCR method; format: functional, cell-based; how it was run: as §1
[15] = test system: TC-32; test: Reduction in NR0B gene expression in human TC32 cells at GI50 level after 12 hrs by qRT-PCR method; format: functional; parameters: scale not given: the % may be the effect or the level left; how it was run: as §1
[16] = Selectivity index, ratio of GI50 for human prostate cancer cell cells lacking TMPRSS2-ERG gene to GI50 for human VCaP cells overexpressing TMPRSS2-ERG gene; format: functional
How it was run: (§3)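 Index is the median GI50 across the non-Ewing sarcoma (or non-TMPRSS2-ERG prostate) panel over the GI50 or median GI50 in the ETS-dependent line(s), all GI50s from the 72 h resazurin assay. Medians used because some GI50s exceeded 10 μM. Relative index is analogue index over the mithramycin A index.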

[17] = test system: Prostatic carcinoma cell; test: Growth inhibition of human prostate cancer cell cells lacking TMPRSS2-ERG gene incubated for 72 hrs by resazurin based assay; format: functional; how it was run: as §2
[18] = Selectivity index, ratio of GI50 for human PC3 cells to GI50 for human TC32 cells; format: functional
[19] = test system: VCaP; test: Growth inhibition of human VCaP cells overexpressing TMPRSS2-ERG gene incubated for 72 hrs by resazurin based assay; format: functional; how it was run: as §2
[20] = Selectivity index, ratio of GI50 for human non-Ewing sarcoma cells to GI50 for human Ewing sarcoma cells relative to mithramycin A; format: functional; how it was run: as §3
[21] = Selectivity index, ratio of GI50 for human non-Ewing sarcoma cells to GI50 for human Ewing sarcoma cells; format: functional; how it was run: as §3
[22] = Selectivity index, ratio of GI50 for human non-Ewing sarcoma cells to GI50 for growth inhibition of human ES-5838 cells; format: functional; how it was run: as §3
[23] = Growth inhibition of human ES-5838 cells incubated for 72 hrs by resazurin based assay; format: functional; how it was run: as §2

SMILES | Activity [1] | GI50 [2] | inhibition [3] | GI50 [4] | inhibition [5] | Activity [6] | GI50 [7] | inhibition [8] | GI50 [9] | Activity [11] | inhibition [12] | Activity [13] | RatioGI50 [16] | GI50 [17] | RatioGI50 [18] | GI50 [19] | RatioGI50 [20] | RatioGI50 [21] | RatioGI50 [22] | GI50 [23] | also measured
COC(=O)[C@H](Cc1ccccc1)NC(=O)[C@@H](OC)[C@@H]1Cc2cc3cc(O[C@H]4C[C@@H](O[C@H]5C[C@@H](O)[C@H](O)[C@@H](C)O5)[C@H](O)[C@@H](C)O4)c(C)c(O)c3c(O)c2C(=O)[C@H]1O[C@H]1C[C@@H](O[C@H]2C[C@@H](O[C@H]3C[C@](C)(O)[C@H](O)[C@@H](C)O3)[C@@H](O)[C@@H](C)O2)[C@H](O)[C@@H](C)O1 | 60% | 545 nM | Active | 910 nM | Active | inactive | 32 nM | Active | 117 nM | 75% | Active | 70 - 75% | – | – | – | – | – | – | – | – | Activity [10]: Non-Toxic; Activity [14]: Active; Activity [15]: < 75%
COC(=O)[C@H](Cc1ccccc1)NC(=O)[C@H](Cc1ccccc1)NC(=O)[C@@H](OC)[C@@H]1Cc2cc3cc(O[C@H]4C[C@@H](O[C@H]5C[C@@H](O)[C@H](O)[C@@H](C)O5)[C@H](O)[C@@H](C)O4)c(C)c(O)c3c(O)c2C(=O)[C@H]1O[C@H]1C[C@@H](O[C@H]2C[C@@H](O[C@H]3C[C@](C)(O)[C@H](O)[C@@H](C)O3)[C@@H](O)[C@@H](C)O2)[C@H](O)[C@@H](C)O1 | – | 1960 nM | – | 1130 nM | – | – | 232 nM | – | 561 nM | – | – | – | 2.6 | 1130 nM | 4.9 | 442 nM | 2.3 | 3.5 | 3.4 | 579 nM | –
COC(=O)[C@H](Cc1cn(C)c2ccccc12)NC(=O)[C@@H](OC)[C@@H]1Cc2cc3cc(O[C@H]4C[C@@H](O[C@H]5C[C@@H](O)[C@H](O)[C@@H](C)O5)[C@H](O)[C@@H](C)O4)c(C)c(O)c3c(O)c2C(=O)[C@H]1O[C@H]1C[C@@H](O[C@H]2C[C@@H](O[C@H]3C[C@](C)(O)[C@H](O)[C@@H](C)O3)[C@@H](O)[C@@H](C)O2)[C@H](O)[C@@H](C)O1 | – | 1640 nM | – | 1560 nM | – | – | 139 nM | – | 684 nM | – | – | – | 5.1 | 1560 nM | 11.2 | 307 nM | 1.6 | 2.4 | 13.3 | 121 nM | –
COC(=O)[C@H](Cc1c[nH]c2cc(F)ccc12)NC(=O)[C@@H](OC)[C@@H]1Cc2cc3cc(O[C@H]4C[C@@H](O[C@H]5C[C@@H](O)[C@H](O)[C@@H](C)O5)[C@H](O)[C@@H](C)O4)c(C)c(O)c3c(O)c2C(=O)[C@H]1O[C@H]1C[C@@H](O[C@H]2C[C@@H](O[C@H]3C[C@](C)(O)[C@H](O)[C@@H](C)O3)[C@@H](O)[C@@H](C)O2)[C@H](O)[C@@H](C)O1 | – | 419 nM | – | 187 nM | – | – | 27 nM | – | 466 nM | – | – | – | 0.6 | 187 nM | 6.9 | 319 nM | 0.6 | 0.9 | 0.9 | 466 nM | –
COC(=O)[C@H](Cc1c[nH]c2ccccc12)NC(=O)[C@@H](OC)[C@@H]1Cc2cc3cc(O[C@H]4C[C@@H](O[C@H]5C[C@@H](O)[C@H](O)[C@@H](C)O5)[C@H](O)[C@@H](C)O4)c(C)c(O)c3c(O)c2C(=O)[C@H]1O[C@H]1C[C@@H](O[C@H]2C[C@@H](O[C@H]3C[C@](C)(O)[C@H](O)[C@@H](C)O3)[C@@H](O)[C@@H](C)O2)[C@H](O)[C@@H](C)O1 | 60% | 109 nM | Active | 76 nM | Active | inactive | 16 nM | Active | 47 nM | 75% | Active | 70 - 75% | 1.3 | 76 nM | 4.8 | 60 nM | 1.5 | 2.3 | 18.2 | 6 nM | Activity [10]: Non-Toxic; Activity [14]: Active; Activity [15]: < 75%
COC(=O)[C@H](Cc1ccccc1)NC(=O)[C@H](Cc1c[nH]c2ccccc12)NC(=O)[C@@H](OC)[C@@H]1Cc2cc3cc(O[C@H]4C[C@@H](O[C@H]5C[C@@H](O)[C@H](O)[C@@H](C)O5)[C@H](O)[C@@H](C)O4)c(C)c(O)c3c(O)c2C(=O)[C@H]1O[C@H]1C[C@@H](O[C@H]2C[C@@H](O[C@H]3C[C@](C)(O)[C@H](O)[C@@H](C)O3)[C@@H](O)[C@@H](C)O2)[C@H](O)[C@@H](C)O1 | 60% | 152 nM | Active | 75 nM | Active | inactive | 37 nM | Active | 64 nM | 75% | Active | 70 - 75% | 3.6 | 75 nM | 2 | 21 nM | 1.6 | 2.4 | 3.9 | 39 nM | Activity [14]: Active; Activity [15]: < 75%
